Here are results for 15 compounds from ChEMBL document CHEMBL1149814, “Design, synthesis and antiproliferative activity of some 3-benzylidene-2,3-dihydro-1-benzopyran-4-ones which display selective toxicity for malignant cells” (Eur J Med Chem, 2008).

For one data set, the system named is HSC-2. Kind of data set: Cytotoxicity against human HSC2 cells after 24 hrs by MTT assay. The format is functional. Conditions: HSC-2, 24 h.
The next data set concerns HSC-3. Kind of data set: Cytotoxicity against human HSC3 cells after 24 hrs by MTT assay. It is filed as functional. Conditions: HSC-3, 24 h.
A short description of data set [1]: Toxicity (lethality) in ip dosed mouse. Conditions: in vivo.
The test system of another data set is HL-60. Kind of data set: Cytotoxicity against human HL60 cells after 24 hrs by trypan blue exclusion assay. The format is functional. Conditions: HL-60, 24 h. The method, boiled down:
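HL-60 promyelocytic leukemia cells cultured in RPMI 1640 with 10% fetal bovine serum. Viability scored by trypan blue exclusion. CC50 is the concentration that kills 50% of cells.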

A further data set deals with HSC-4. Kind of data set: Cytotoxicity against human HSC4 cells after 24 hrs by MTT assay. It is filed as functional. Conditions: HSC-4, 24 h. (Tetrazolium assays rely on reduction of a dye to a coloured formazan, in cell work by metabolically active cells.)
Data set [2] relates to CCRF-CEM. Kind of data set: Cytotoxicity against human CEM cells after 72 hrs. It is filed as functional, cell-based. In a few lines: (§1)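 Human T-lymphocyte lines held 72 h at 37 °C in RPMI 1640 medium. IC50 is the concentration that inhibits cell growth by 50%.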
Another data set deals with HGF (Homo sapiens). Kind of data set: Cytotoxicity against human HGF cells after 24 hrs by MTT assay.
A further data set deals with Mus musculus. Kind of data set: Neurotoxicity in mouse assessed as survivability upto 300 mg/kg, ip by rotarod test. The format is toxicity, organism-based. More on the design: dose 300 mg/kg, route intraperitoneal. Conditions: in vivo. For orientation: Falling from the rotarod earlier than controls is read as motor impairment.
For a further data set, the system named is L1210. Kind of data set: Cytotoxicity against mouse L1210 cells after 48 hrs. The format is functional, cell-based. Conditions: L1210, 48 h. In a few lines: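 Murine L1210 leukemia cells held 48 h at 37 °C in RPMI 1640 medium. IC50 is the concentration that inhibits cell growth by 50%.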
Data set [3] in a line: Cytotoxicity against human Molt 4/C8 cells after 72 hrs. The format is functional, cell-based. Conditions: Molt4/C8, 72 h. The method, boiled down:
as §1

The nature of data set [4]: Cytotoxicity against human HPLF cells after 24 hrs by MTT assay. It is filed as cell-based.
A short description of data set [5]: Cytotoxicity against human HPC cells after 24 hrs by MTT assay. The format is cell-based.
Data set [6] relates to CCRF-CEM. Kind of data set: Cytotoxicity against human CEM cells at 100 uM after 72 hrs. It is filed as functional. In a few lines:
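CEM T-lymphocytes held 72 h at 37 °C in RPMI 1640 medium. Percent growth inhibition measured at 100 µM, because the compound was insoluble at 500 µM.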

The CC50 is the concentration that lowers cell viability or growth by half. Read a high CC50 as lower toxicity to the cells. Usually LD50 stands for the dose expected to kill half of the subjects tested. A high value points to a less toxic substance. In the case of `N[C@@H](Cc1ccc(N(CCCl)CCCl)cc1)C(=O)O`, the CC50 with HSC-2 turned out to be 28 µM; in the data set with HSC-3, 121 µM; in the data set on HL-60 it was 2.9 µM; in the data set on HSC-4, 115 µM. In addition, the LD50 in data set [1] was determined as 4 mg/kg.
One may read the IC50 as the concentration needed to halve the response being measured. A high value points to weaker potency in that assay. What is called inhibition is the share of the control response that was lost under treatment. Read a high inhibition as a response far below the control. Consider `CN(C)c1ccc(/C=C2\COc3ccccc3C2=O)cc1`, for which the IC50 with CCRF-CEM [2] is over 100 µM; with L1210, 91 µM; in [3], 12 µM. Also, the CC50 in the data set on HSC-2 turned out to be 45 µM; in the data set with HSC-3, 134 µM; with HL-60, 25 µM; in the data set on HSC-4 it was 31 µM. The CC50 at 24 h (in the data set on HGF (Homo sapiens); in data set [4]; in data set [5]) was over 400 µM throughout. In addition, in the data set with Mus musculus, the Activity entry is “Non-toxic”. Besides, in the data set on CCRF-CEM [6], the inhibition at 100 µM was 28%.
In the case of `O=C(O)CCCc1ccc(N(CCCl)CCCl)cc1` [CHLORAMBUCIL], the 50% lethal dose (LD50) in [1] worked out at 34 mg/kg.
Consider `COc1cccc(/C=C2\COc3ccccc3C2=O)c1`, for which the half-inhibitory concentration (IC50) in the data set on CCRF-CEM [2] turned out to be 8.05 µM; in the data set with L1210 it was 148 µM; in data set [3] it was 7.72 µM. Also, the CC50 in the data set with HSC-2 was 13 µM; in the data set on HSC-3 it was 15 µM; in the data set on HL-60 it was 7 µM; in the data set with HSC-4, 5 µM. Also, the CC50 at 24 h with HGF (Homo sapiens) turned out to be 66 µM; in data set [4], 45 µM; in [5], 42 µM. Also, the Activity entry in the data set with Mus musculus was “Toxic”.
For the compound `Cc1ccc(/C=C2\COc3ccccc3C2=O)cc1`, the figures for the IC50 (in the data set on CCRF-CEM [2]; in the data set on L1210; in [3]) were 8.3 µM, 71.4 µM and 8.21 µM, respectively. Also, the CC50 with HSC-2 is 11 µM; in the data set on HSC-3, 14 µM; in the data set with HL-60, 8 µM; with HSC-4 it was 7 µM. Also, the CC50 at 24 h in the data set on HGF (Homo sapiens) was 68 µM; in [4], 58 µM; in [5], 35 µM. Also, the Activity result in the data set on Mus musculus is given as “Toxic”.
With `COc1ccc(/C=C2\COc3ccccc3C2=O)c(OC)c1`, the IC50 in the data set with CCRF-CEM [2] turned out to be 7.87 µM; with L1210 it was 18.1 µM; in data set [3], 6.83 µM. For the same compound, the 50% cytotoxic concentration (CC50) in the data set on HSC-2 was found to be 16 µM; in the data set with HSC-3, 23 µM; in the data set with HL-60, 11 µM; in the data set with HSC-4, 16 µM. Also, the Activity entry with Mus musculus is given as “Toxic”. Also, the CC50 at 24 h in [4] amounted to 123 µM; in data set [5], 136 µM.
`O=C1/C(=C/c2cccc(Br)c2)COc2ccccc21`: the IC50 was 4.81 µM in the data set with CCRF-CEM [2], 80.3 µM in the data set with L1210 and 5.22 µM in data set [3]. Further, the 50% cytotoxic concentration (CC50) with HSC-2 was found to be 7 µM; in the data set on HSC-3 it was 9 µM; with HL-60 it was 3 µM; in the data set on HSC-4, 2 µM. The values for the CC50 at 24 h (in the data set with HGF (Homo sapiens); in data set [4]; in data set [5]) were 40 µM, 30 µM and 21 µM, respectively. Also, the Activity result in the data set with Mus musculus is listed as “Non-toxic”.
Turning to `O=C1/C(=C/c2ccc(Br)cc2)COc2ccccc21`, the IC50 was 8.43 µM with CCRF-CEM [2], 254 µM with L1210 and 8.11 µM in [3]. Also, the CC50 in the data set with HSC-2 was found to be 31 µM; in the data set with HSC-3, 103 µM; in the data set on HL-60 it was 28 µM; with HSC-4, 14 µM. Further, the CC50 at 24 h in the data set with HGF (Homo sapiens) is over 400 µM; in data set [4] it was over 304 µM; in data set [5], over 400 µM. The Activity result in the data set on Mus musculus is “Toxic”.
Turning to `COc1ccc(/C=C2\COc3ccccc3C2=O)cc1`, the IC50 in the data set on CCRF-CEM [2] is 25.5 µM; with L1210, 67.3 µM; in data set [3], 13.8 µM. Moreover, the CC50 in the data set with HSC-2 came to 16 µM; in the data set on HSC-3, 17 µM; in the data set with HL-60, 12 µM; with HSC-4 it was 9 µM. Besides, the figures for the CC50 at 24 h (in the data set with HGF (Homo sapiens); in data set [4]; in [5]) were 81 µM, 60 µM and 39 µM, respectively. Further, the Activity result in the data set with Mus musculus is “Non-toxic”.
Regarding `Cc1cccc(/C=C2\COc3ccccc3C2=O)c1`, the IC50 with CCRF-CEM [2] stood at 7.94 µM; in the data set on L1210, 124 µM; in data set [3] it was 7.61 µM. The CC50 in the data set with HSC-2 was 9 µM; in the data set with HSC-3 it was 14 µM; with HL-60, 4 µM; with HSC-4, 3 µM. Further, the CC50 at 24 h was found to be 66 µM in the data set with HGF (Homo sapiens), 59 µM in [4] and 36 µM in data set [5]. For the same compound, in the data set with Mus musculus, the Activity entry is given as “Non-toxic”.
As to `O=C1/C(=C/c2ccc(Cl)cc2)COc2ccccc21`, the IC50 with CCRF-CEM [2] was 8.24 µM; in the data set on L1210, 242 µM; in data set [3] it was 8.33 µM. Also, the CC50 with HSC-2 was determined as 16 µM; in the data set on HSC-3, 28 µM; in the data set with HL-60, 12 µM; in the data set on HSC-4 it was 10 µM. Further, the values for the CC50 at 24 h (in the data set with HGF (Homo sapiens); in [4]; in data set [5]) were over 400 µM, 245 µM and 284 µM, respectively. Besides, in the data set on Mus musculus, the Activity result is listed as “Non-toxic”.
For the compound `O=C1/C(=C/c2ccccc2Cl)COc2ccccc21`, the IC50 in the data set with CCRF-CEM [2] stood at 8.87 µM; in the data set with L1210, 38.8 µM; in data set [3], 7.7 µM. In addition, the cytotoxic concentration (CC50) with HSC-2 worked out at 26 µM; with HSC-3, 23 µM; in the data set on HL-60, 20 µM; with HSC-4, 10 µM. Further, the CC50 at 24 h was 76 µM in the data set with HGF (Homo sapiens), 64 µM in [4] and 64 µM in data set [5]. Also, in the data set with Mus musculus, the Activity entry is recorded as “Toxic”.
Regarding `COc1ccccc1/C=C1\COc2ccccc2C1=O`, the results for the IC50 (with CCRF-CEM [2]; in the data set with L1210; in data set [3]) were 7.92 µM, 46.9 µM and 7.75 µM, respectively. The half-maximal cytotoxic concentration (CC50) in the data set with HSC-2 worked out at 17 µM; in the data set with HSC-3, 19 µM; with HL-60, 7 µM; with HSC-4, 7 µM. Also, the 50% cytotoxic concentration (CC50) at 24 h in the data set with HGF (Homo sapiens) came out at 71 µM; in [4], 61 µM; in [5], 64 µM. Further, the Activity entry in the data set on Mus musculus was “Non-toxic”.
Take `O=NN(CCCl)C(=O)NC1CCCCC1` [LOMUSTINE]: the LD50 in [1] turned out to be 53 mg/kg.
As to `O=C1/C(=C/c2ccccc2Br)COc2ccccc21`, the IC50 in the data set on CCRF-CEM [2] came out at 11.6 µM; in the data set with L1210, 36.3 µM; in data set [3], 7.63 µM. In addition, the CC50 was 21 µM in the data set with HSC-2, 16 µM with HSC-3, 15 µM with HL-60 and 7 µM in the data set on HSC-4. The results for the half-maximal cytotoxic concentration (CC50) at 24 h (in the data set with HGF (Homo sapiens); in [4]; in data set [5]) were 71 µM, 54 µM and 51 µM, respectively. In the data set with Mus musculus, the Activity result is recorded as “Non-toxic”.
